Reference: the RNAGym collection of RNA variant scans (doi:10.1126/science.aae0568)
This sample holds only a part of the variants without activity.

B1: tRNA (parent)
chain: GUUCCGUUGGCGUAAUGGUAACGCGUCUCCCUCCUAAGGAGAAGACUGCGGGUUCGAGUCCCGUACGGAACG

Variants of: B1
Assay: yeast fitness relative to wild type (ratio to wild type); higher = fitter; tRNA-Arg(CCU), competitive growth, 37 C, YPD
In short: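 Variants of the tRNA-Arg(CCU) gene were chemically synthesised with a 3% per-site mutation rate across 69 sites and placed at the native genomic locus in Saccharomyces cerevisiae. Six parallel replicates of the pooled strains were competed in YPD at 37°C for 24 hours, and gene amplicons from the start and end populations were read by 100-nucleotide paired-end sequencing. Darwinian fitness relative to wild type was derived from changes in genotype frequencies. Genotypes required ≥ 100 starting reads, and estimates < 0.5 were set to 0.5.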

Row | Variant | yeast fitness
1 | GUUCCAUUGGCGUAAUGGUAAUGCGUCUCCCUCCUAAGGAGCAGACUGCGGGUUCGAGUCCCGUACGGAACG [G6A C22U A42C] | 0.605
2 | GUUCCGAUGGUGUAAUGGUAACGCGUCUCCCUCCUAAGGGGUAGACUGCGGGUUCGAGUCCAGUACGGAACG [U7A C11U A40G A42U C62A] | ≤ 0.5
3 | GUUCCGUUGGCGUAAUGGUAACGCGUCUCCCUCCUAAGGAGAAGACUGCGGAUUCGAGUCCCAUACAGAACG [G52A G63A G67A] | 0.553
4 | GUUCCGUUGGCGUAAUGGUAAGGCGUCUCCCUCCUAAGGUGAUGACUGCGGGUUCGAGUCUCGUACGGAACG [C22G A40U A43U C61U] | ≤ 0.5
5 | GUUCCGUUGGCGUAAUGGUAACGCCGCUCCCUCCUAAGGAGAAGAGUGCGGGUUCGAGUGCCGUACGGAACG [G25C U26G C46G C60G] | ≤ 0.5
6 | GAUCCGUUGGCGUAAUGGUAACGCGUCUCCCUCCUAAGGAGAAGACUGCGGGUUCGAGUCCCGUUCGGAACG [U2A A65U] | 0.812
7 | GUUCCGUUGGCGUACUGGUAACGCGUCUCCCUCGUAAGGAGAAGAAUGCGGGUUCGAGUCUCGUAGGGAACG [A15C C34G C46A C61U C66G] | ≤ 0.5
8 | GUUCCGGUGGCGUGAUGGUAACGCGUCUCCCUCCUAAGGAGAAGACUGCGGGUUCGAGACCCGUACGGAACG [U7G A14G U59A] | 0.542
9 | GUUCUGUUGGCGUAAUGGUAUCGCGUCUCCCUCCUAAGGAGAAGACUGCGGGUUCGAGUCCCGAACGGAACG [C5U A21U U64A] | ≤ 0.5
10 | GUUCCGUUCGCGUAAUGCUAACGCGUCUCCCUCCUAAGGAGAAGACUGGGGGUUCGAGUCCCGUACGGAACG [G9C G18C C49G] | ≤ 0.5
11 | GUCCCGUUGCCGUAAUGGUAAUGCGUCUCCCUCCUAAGGAGAAGACUGCGGGUUGGAGUCCCGUACGGAACG [U3C G10C C22U C55G] | ≤ 0.5
12 | GUUCCGUUGGCGUAAUGGUAUCGCGUCUCCCUUCUAAGGAGAAGACUGCGGGUUCGUGCCCCGUACGGAACG [A21U C33U A57U U59C] | 0.639
13 | GUUCAGUUGGGGUAAUGGUAACGCGUCUCCCUCCUAAGGAGAAGACUGCGGGUUCGGGUCCCGUACGGAACG [C5A C11G A57G] | ≤ 0.5
14 | GUUCCGUUGGAGUAAUGGUAACGCGUCUCCCUCCUAAGGAGAAGCCUGCGGGUUUGAGUCCCGUACGGAACG [C11A A45C C55U] | 0.517
15 | GUUCCGUUGGCCUAAUGGUAACGCGUCUCCCUCCUAAGCAGAGGACUGCGGGUUCGAGUCCCGUACGGAACG [G12C G39C A43G] | ≤ 0.5
16 | GUUCCGUUGGCGUAAUGGCAACGCGUCUCCCUCCUAAGGAGAAGAUUGCGGGUUCGAGUCCCGUACGGAACG [U19C C46U] | 1.06
17 | GUUCCGUUGGCCUAAUGGUAACGCAUCUCCCUCCCAAGGAGAAGACUGCGGGUUCGAGUCCCGUACGGAACG [G12C G25A U35C] | 0.552
18 | GUUCCGUUGGCGUAGUGGUAACGCGUCUCCCUCCUAAGGAGAAGACUGCGGGUUCCAGUCUCGUACGGAACG [A15G G56C C61U] | ≤ 0.5
19 | GUUCCGUUGGCGUAAUGGUGACGCGUCUCCCUCCUGAGGAGAAGACUGCGGGUUCGAGUCCCGUGCGGAACG [A20G A36G A65G] | 0.846

Row | Variant | yeast fitness
20 | GUUGCGUUGGCGUAAUGGUAACGCGUCUCCCUCGUAUGGAGUAGACUGCGGGUUCGAGUCUCGUACGGAACG [C4G C34G A37U A42U C61U] | ≤ 0.5
21 | GUUCCGUUGGCGUAAUGGUAACGCGUCCGCCUACUAAGGAGAAGACUGCGGGUUCGAGUCCCGUACGCAACG [U28C C29G C33A G68C] | ≤ 0.5
22 | GUUCCGUUGGCGUAAUGGUAACGCGUCUCACUCGUAAGGAGAAGACUGCGGGUUCGAGUACCGAACGGAACG [C30A C34G C60A U64A] | 0.541
23 | GUUCCGUUGGCGUAAUGGUAACGCGUCUGCCUCCUAAGGAGAAGACUAUGGGUUCGAGUCCCGUACGGAACG [C29G G48A C49U] | ≤ 0.5
24 | GUUCCGUUGGCGUAAUGGUAACGCGUCUCCCUCCUAAGGAGAUGACUGCGGGUUCGAGUACUGUACGGAACG [A43U C60A C62U] | 0.65
25 | GUUCCGUAGGCGUAAUGAUAACGCGUCUCACACCGAAGGAGAAGACUGCGGGUUCAAGUACGGUAAGGAACG [U8A G18A C30A U32A U35G G56A C60A C62G C66A] | ≤ 0.5
26 | GUUCCGGUGGCGUGAUGGUAACGCGUCUCCCUCCUAAGGAGAAGACUGCGGGUUCGAGUCCCGUACGGAACG [U7G A14G] | 0.911
27 | GUUCCGUUGGCGUAAUGGUAACGGGUCUCCCUCCUGAGGAGAAGACUGCUGGAUCGAGUCCCGUACGGAACG [C24G A36G G50U U53A] | ≤ 0.5
28 | GUUCCGUUGGCGUAAUGGUAACGCGUCUCCCUCCUAAGGACAAGACUGCGGGUUCGAGUCCCGAACGGAACG [G41C U64A] | 0.67
29 | GUUCCGUUGGCGUAAUGGUAACGUGUCUCCCUCCUAAGGAGAAGACUGCGGGUUCGAGUCCCGUACGGUACG [C24U A69U] | 0.99
30 | GUUCCGUUGGCGUAAUGGUAACGCGUCUUCCUCCUAAGGAGAAGACUGCGGGCUCGAGUCCCGUACGGAACG [C29U U53C] | 0.843
31 | GUUCCGUUGGCGAAAUGGUAACGCGGCUCGCUCCUAAGGAGAAGACUGGGGGUUCGAGUCCCGUACGGAACG [U13A U26G C30G C49G] | 0.501
32 | GUUCAGUUGGCGUAACGGUACCGCGUCUCCCUUCUAAGGGGAAGACUGCGGGUUCGAGUCCCCUACGGAACG [C5A U16C A21C C33U A40G G63C] | ≤ 0.5
33 | GUUCCGUUGGCGUUAUGGUAUCGCGUCUCCCUCCUAAGGAGAAGACUGCGGGUUCGACUCCCGUACGGAACG [A14U A21U G58C] | ≤ 0.5
34 | GUUCGGUUGGCGUCAUGGUAACGCGUCUACGUCCUAAGGAGAAGACUGCGGGUACGAGUCCCGUACGGAGCG [C5G A14C C29A C31G U54A A70G] | 0.531
35 | GUUCCGUUGGCGUAAUGGUAACGCGUCUCCCUCCUAAAGAGUAGACUGCGGGUACGAGUCCCGUACGGAACG [G38A A42U U54A] | ≤ 0.5
36 | GUUCCGUUGGCGUAAUGGUUACGCGCCUCCCUCCUAAGGAGAAGACCGCGGGUUCGAGUCCCGUACGGAGCG [A20U U26C U47C A70G] | 0.603
37 | GUUCCGUUGGCGUAAUGGUAACGCGUCUCCCUCCUAGGGAGGAGACUGCGGGUUCGAGUCCCGUACGGAUCG [A37G A42G A70U] | 0.539
